Data: ChEMBL document CHEMBL1649161, “Pharmacokinetics of EDP-420 after ascending single oral doses in healthy adult volunteers” (Antimicrob Agents Chemother, 2009)
Converted amounts (≈) assume the structure as drawn.

Experiments:
[1] = AUC (0 to last) in healthy human plasma at 100 mg, po administered as single dose measured after 120 hrs; format: ADME, organism-based; set-up: dose 100 mg, route oral, time 0 - last
Summary of the method: (§1)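 Healthy adults (6 per dose group) received a single oral suspension after an 8-h fast, with food withheld 4 h. EDTA blood was drawn predose to 120 h. Plasma was protein-precipitated with ACN and assayed by LC-MS/MS (clarithromycin internal standard; range 1–1,000 ng/ml). AUC0-last was computed by linear-up/log-down trapezoid; AUC0-∞ added Clast/λz. Values are noncompartmental means.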

[2] = Tmax in healthy human plasma at 800 mg, po administered as single dose measured after 120 hrs; format: ADME, organism-based
Summary of the method: (§2)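 Fasted healthy adults (n = 6 per group) took one oral suspension dose. Plasma was sampled from predose through 0.25–120 h postdose and measured by validated LC-MS/MS (lower limit 1 ng/ml). Tmax was read directly from observed concentration–time data using actual sampling times and reported as median with range.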

[3] = Apparent volume of distribution in healthy human plasma at 800 mg, po administered as single dose measured after 120 hrs; format: ADME, organism-based
[4] = Apparent oral clearance in healthy human plasma at 200 mg, po administered as single dose measured after 120 hrs; format: ADME, organism-based
Summary of the method: (§3)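 Single oral suspension dose in fasted healthy adults (6 per group). Plasma was collected to 120 h and measured by LC-MS/MS (1–1,000 ng/ml). Apparent oral clearance was dose divided by AUC0-∞ (noncompartmental, linear-up/log-down trapezoid extrapolated with Clast/λz); the mean was reported.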

[5] = Apparent volume of distribution in healthy human plasma at 100 mg, po administered as single dose measured after 120 hrs; format: ADME, organism-based
Homo sapiens [6] = test: Toxicity in healthy human assessed as incidence of adverse events at 100 to 1200 mg, po administered as single dose; format: organism-based; settings: in vivo
Summary of the method: (§4)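 Randomized, double-blind, placebo-controlled single ascending dose study with eight subjects per group (6 drug, 2 placebo of microcrystalline cellulose). Subjects were fasted before dosing. Safety labs were done at 120 h, with a full chemistry panel also at 72 and 96 h for the top dose. Final evaluation on day 8–10, with adverse events recorded.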

[7] = Half life in healthy human plasma at 1200 mg, po administered as single dose measured after 120 hrs; format: ADME, organism-based
[8] = Elimination rate constant in healthy human plasma at 200 mg, po administered as single dose measured after 120 hrs; format: ADME, organism-based
Homo sapiens [9] = test: Toxicity in healthy human assessed as changes in vital signs at 100 to 1200 mg, po administered as single dose; format: organism-based; settings: in vivo
Summary of the method: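 Vital signs were taken predose and during an in-house stay (48 h for groups 1–4, 120 h for the top dose). Outpatient visits at 72, 96 and 120 h followed a single fasted oral dose, in a double-blind, placebo-controlled design with 6 active and 2 placebo per group.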

[10] = Renal clearance in healthy human at 200 mg, po administered as single dose measured after 48 hrs; format: ADME, organism-based, Kidney; settings: in vivo, read-out: CL_renal (converted)
Summary of the method: (§5)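 Healthy adults (6 active per dose) got a single oral suspension dose after an 8-h fast, with food withheld 4 h. Urine over 0–48 h in intervals and serial EDTA plasma were assayed by validated LC-MS/MS, with plasma calibration from 1 to 1,000 ng/ml. CLR = Ae0-48 (urine volume × concentration summed) divided by plasma AUC0-48.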

[11] = Apparent volume of distribution in healthy human plasma at 1200 mg, po administered as single dose measured after 120 hrs; format: ADME, organism-based
[12] = Renal clearance in healthy human at 400 mg, po administered as single dose measured after 48 hrs; format: ADME, organism-based, Kidney; settings: in vivo, read-out: CL_renal (converted); summary of the method: as §5
Legionella sp. = test: Antimicrobial activity against Legionella sp.; format: functional
Streptococcus pyogenes = test: Antimicrobial activity against Streptococcus pyogenes; format: functional
[13] = Half life in healthy human plasma at 100 mg, po administered as single dose measured after 120 hrs; format: ADME, organism-based
Homo sapiens [14] = test: Toxicity in healthy human assessed as changes in gamma-glutamyl transpeptidase level at 100 to 1200 mg, po administered as single dose; format: organism-based; settings: in vivo; summary of the method: as §4
[15] = AUC (0 to last) in healthy human plasma at 1200 mg, po administered as single dose measured after 120 hrs; format: ADME, organism-based; set-up: dose 1200 mg, route oral, time 0 - last; summary of the method: as §1
[16] = AUC (0 to infinity) in healthy human plasma at 200 mg, po administered as single dose measured after 120 hrs; format: ADME, organism-based; set-up: dose 200 mg, route oral, time infinity; summary of the method: as §1
[17] = Tmax in healthy human plasma at 100 mg, po administered as single dose measured after 120 hrs; format: ADME, organism-based; summary of the method: as §2
[18] = AUC (0 to last) in healthy human plasma at 800 mg, po administered as single dose measured after 120 hrs; format: ADME, organism-based; set-up: dose 800 mg, route oral, time 0 - last; summary of the method: as §1
Homo sapiens [19] = test: Toxicity in healthy human assessed as incidence of elevated hepatic transaminase levels at 100 to 1200 mg, po administered as single dose; format: organism-based; settings: in vivo; summary of the method: as §4
Homo sapiens [20] = test: Renal clearance in healthy human assessed as cumulative amount excreted in urine at 200 mg, po administered as single dose measured after 48 hrs; format: ADME, organism-based; settings: in vivo
Summary of the method: (§6)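 Healthy adults (6 per dose) received a single fasted oral suspension dose. Urine was collected predose and over 0–2, 2–4, 4–6, 6–8, 8–12, 12–24 and 24–48 h intervals, volumes were recorded, and aliquots were stored at −20°C. Samples were assayed by LC-MS/MS. Ae0-48 is the summed volume × concentration over all intervals; the mean was reported.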

Homo sapiens [21] = test: Renal clearance in healthy human assessed as cumulative amount excreted in urine at 800 mg, po administered as single dose measured after 48 hrs; format: ADME, organism-based; settings: in vivo; summary of the method: as §6
Homo sapiens [22] = test: Renal clearance in healthy human assessed as cumulative amount excreted in urine at 100 mg, po administered as single dose measured after 48 hrs; format: ADME, organism-based; settings: in vivo; summary of the method: as §6
[23] = AUC (0 to infinity) in healthy human plasma at 800 mg, po administered as single dose measured after 120 hrs; format: ADME, organism-based; set-up: dose 800 mg, route oral, time infinity; summary of the method: as §1
[24] = Cmax in healthy human plasma at 200 mg, po administered as single dose measured after 120 hrs; format: ADME, organism-based; set-up: dose 200 mg, route oral
Summary of the method: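 Healthy adults (n = 6 per dose) took a single oral suspension fasted (8 h before, 4 h after). Plasma was sampled from 0.25 to 120 h postdose and quantified by validated LC-MS/MS after acetonitrile precipitation (LLOQ 1 ng/ml). Cmax was read directly from observed concentration–time data; the group mean was reported.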

[25] = Apparent oral clearance in healthy human plasma at 1200 mg, po administered as single dose measured after 120 hrs; format: ADME, organism-based; summary of the method: as §3
[26] = AUC (0 to last) in healthy human plasma at 400 mg, po administered as single dose measured after 120 hrs; format: ADME, organism-based; set-up: dose 400 mg, route oral, time 0 - last; summary of the method: as §1
[27] = Tmax in healthy human plasma at 1200 mg, po administered as single dose measured after 120 hrs; format: ADME, organism-based; summary of the method: as §2
[28] = Tmax in healthy human plasma at 200 mg, po administered as single dose measured after 120 hrs; format: ADME, organism-based; summary of the method: as §2
[29] = Half life in healthy human plasma at 400 mg, po administered as single dose measured after 120 hrs; format: ADME, organism-based
Streptococcus pneumoniae = test: Antimicrobial activity against macrolide-resistant Streptococcus pneumoniae carrying mefA and/or ermB genes; format: functional
[30] = Renal clearance in healthy human assessed as cumulative fraction excreted unchanged in urine at 100 mg, po administered as single dose measured after 48 hrs; format: ADME, organism-based; settings: read-out: Fraction Recovered in urine
Summary of the method: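 After a single oral fasted suspension dose in healthy adults (6 per group), urine was collected in intervals to 48 h and measured by LC-MS/MS. fe0-48 = Ae0-48 (summed interval volume × concentration) / dose × 100%; the mean was reported.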

CC[C@H]1OC(=O)[C@H](C)C(=O)[C@H](C)[C@@H](O[C@@H]2O[C@H](C)C[C@H](N(C)C)[C@H]2O)[C@@]2(C)C[C@@H](C)/C(=N\C(C)=O)[C@H](C)[C@@H](OC/C(=N\OCc3ccc(-n4cccn4)nc3)CO2)[C@]1(C)O [MODITHROMYCIN]
AUC(0-t) at 120 h [1]: 3400 ng·h/mL
Tmax [2]: 4.26 h
Vd/F [3]: 601 L
CL/F [4]: 432 mL/min
Vd/F [5]: 656 L
Activity (Homo sapiens [6]): 16.7%
half-life [7]: 20.1 h
k el at 120 h [8]: 1.22e-05 s⁻¹
Activity (Homo sapiens [9]): Non-toxic
CL renal at 48 h [10]: 60.3 mL/min
Vd/F [11]: 909 L
CL renal at 48 h [12]: 58 mL/min
MIC90 (Legionella sp.): 0.031 µg/mL (≈ 0.0369 µM)
Ratio (Streptococcus pyogenes): 32
half-life [13]: 15.6 h
Activity (Homo sapiens [14]): Non-toxic
AUC(0-t) at 120 h [15]: 37400 ng·h/mL
AUC(0-inf) [16]: 7710 ng·h/mL
Tmax [17]: 1.75 h
AUC(0-t) at 120 h [18]: 33400 ng·h/mL
Activity (Homo sapiens [19]): 23%
Amount Recovered in urine (Homo sapiens [20]): 24.5 mg
Amount Recovered in urine (Homo sapiens [21]): 91.1 mg
Amount Recovered in urine (Homo sapiens [22]): 8.57 mg
AUC(0-inf) [23]: 33900 ng·h/mL
Cmax [24]: 360 ng/mL
CL/F [25]: 523 mL/min
AUC(0-t) at 120 h [26]: 14300 ng·h/mL
Tmax [27]: 5 h
Tmax [28]: 2.5 h
half-life [29]: 15.8 h
MIC (Streptococcus pneumoniae): 0.25 µg/mL (≈ 0.297 µM)
dose excreted at 48 h [30]: 8.57%
